Measurements: ChEMBL document CHEMBL4725282, “Discovery of a Conformationally Constrained Oxazolidinone with Improved Safety and Efficacy Profiles for the Treatment of Multidrug-Resistant Tuberculosis” (J Med Chem, 2020)
Values after ≈ are worked out from the molar mass of the structure shown.

Columns and labels:
[1] = Inhibition of human CaV alpha1c/alpha2/delta/beta2a expressed in HEK293 cells measured after 60 mins by fluo-4 AM dye based fluorescence assay; type: cell-based; settings: HEK293, 1 h
Summary of the method: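 HEK-293 cells stably expressing human Cav1.2 (α1c, α2/δ, β2a) plus Kir2.3, seeded 1.2×10^4/well overnight in 1% FBS medium. Loaded with fluo-4 AM (4 μM), probenecid (5 mM) and brilliant black (1 mM) in 2× dye solution, 60 min at 37 °C. Ten concentrations from 1.52 to 30000 nM, duplicate, read on FLIPR (ex 470-495, em 515-575 nm). Inhibition normalised to KCl EC80 and solvent control; IC50 fitted.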

[2] = target: T1, Amine oxidase [flavin-containing] B (Homo sapiens, UniProt P27338); experiment: Inhibition of recombinant human MAOB expressed in baculovirus infected insect cells using kynuramine as substrate measured after 20 mins by LC-MS/MS analysis
T1 sequence (P27338 whole entry): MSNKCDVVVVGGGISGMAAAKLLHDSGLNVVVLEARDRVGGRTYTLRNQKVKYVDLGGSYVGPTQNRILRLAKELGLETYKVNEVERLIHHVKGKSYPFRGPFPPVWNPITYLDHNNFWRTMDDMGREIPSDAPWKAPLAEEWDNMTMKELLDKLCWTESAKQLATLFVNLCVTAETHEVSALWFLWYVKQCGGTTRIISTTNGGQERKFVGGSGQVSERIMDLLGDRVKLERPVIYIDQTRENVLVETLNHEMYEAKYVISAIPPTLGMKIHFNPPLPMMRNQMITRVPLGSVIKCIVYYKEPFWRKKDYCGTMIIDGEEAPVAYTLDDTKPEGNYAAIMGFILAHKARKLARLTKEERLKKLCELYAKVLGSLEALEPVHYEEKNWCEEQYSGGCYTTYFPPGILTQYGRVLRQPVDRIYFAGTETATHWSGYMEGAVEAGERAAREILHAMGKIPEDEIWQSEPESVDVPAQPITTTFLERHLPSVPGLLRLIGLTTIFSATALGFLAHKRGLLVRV
Summary of the method: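 Recombinant human MAO-A or MAO-B (50 μg/mL) in 100 mM potassium phosphate pH 7.4 with 5 mM MgCl2. Kynuramine substrate at 50 μM (MAO-A) or 25 μM (MAO-B). […] 4-Hydroxyquinoline formation measured by LC-MS/MS versus vehicle; IC50 derived.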

[3] = AUC (0 to t) in Balb/c mouse at 25 mg/kg, po by LC-MS/MS analysis; type: ADME, organism-based; design: dose 25 mg/kg; settings: in vivo
Summary of the method: (§1)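 Female BALB/c mice (20–25 g), five per route. Oral dose 25 mg/kg in 0.5% carboxymethyl cellulose; i.v. dose 2.5 mg/kg in 10% DMSO/physiological saline. Blood sampled 5 min–72 h after p.o. and 2 min–48 h after i.v. Analyte quantified by LC/MS/MS (ESI positive, C18, isocratic methanol/water). Parameters from non-compartmental analysis.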

[4] = Mutagenicity in Salmonella typhimurium TA98 up to 1000 ug measured after 48 to 72 hrs in absence of S9 fraction by Ames test; type: toxicity; settings: salmonella enterica subsp. enterica serovar typhimurium, dose <=1000 µg, time 48-72 hrs
Summary of the method: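 Mini-Ames, plate incorporation in 6-well format. Bacteria, compound (DMSO vehicle, top 1000 µg/well), and 10% S9 mix or PBS were mixed into molten agar at 45°C and poured over minimal agar, then incubated 37°C for 48-72 h. Revertants were counted manually and the background lawn inspected. A result is positive at ≥2-fold the mean vehicle revertants with a dose-related increase.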

[5] = Toxicity in female Sprague-Dawley rat assessed as change in lymphocyte level at 450 mg/kg/day, po administered for 4 weeks followed by 2 week recovery period (Rvb =76.9 +/- 4.6 %); type: organism-based; settings: in vivo, 672 h
[6] = MRT (0 to infinity) in Balb/c mouse at 25 mg/kg, po by LC-MS/MS analysis; type: ADME, organism-based; settings: in vivo; summary of the method: as §1
[7] = Toxicity in male Sprague-Dawley rat assessed as change in hematocrit level at 50 mg/kg/day, po administered for 4 weeks followed by 2 week recovery period (Rvb =45.2 +/- 1.7 %); type: organism-based; settings: in vivo, 672 h
[8] = Terminal half life in Balb/c mouse at 2.5 mg/kg, iv by LC-MS/MS analysis; type: ADME, organism-based; settings: in vivo, read-out: beta t1/2 (converted)
Summary of the method: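 Female BALB/c mice, 20-25 g, five per route. Dosed 25 mg/kg p.o. in 0.5% carboxymethyl cellulose or 2.5 mg/kg i.v. in 10% DMSO/saline. Blood sampled 5 min-72 h (p.o.) or 2 min-48 h (i.v.), quantified by LC/MS/MS with ESI+. Parameters by non-compartmental analysis; F = (AUCpo×dose_iv)/(AUCiv×dose_po)×100%.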

[9] = AUC (0 to infinity) in Balb/c mouse at 25 mg/kg, po by LC-MS/MS analysis; type: ADME, organism-based; design: route oral, time infinity, dose 25 mg/kg; settings: in vivo; summary of the method: as §1
[10] = Toxicity in male Sprague-Dawley rat assessed as change in hemoglobin count at 150 mg/kg/day, po administered for 4 weeks followed by 2 week recovery period (Rvb =144 +/- 5 g/L); type: organism-based; settings: in vivo, 672 h
[11] = test system: Mycobacterium tuberculosis; experiment: Antitubercular activity against Mycobacterium tuberculosis H37Rv incubated for 7 days by microplate alamar blue assay; type: functional; settings: time 7 day, 168 h
Summary of the method: (§2)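 MIC determined by microplate alamar blue assay (MABA) following a published protocol.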

[12] = target: Voltage-gated inwardly rectifying potassium channel KCNH2 (Homo sapiens, UniProt Q12809); experiment: Inhibition of human ERG expressed in HEK293 cells by whole cell manual patch clamp method; type: cell-based
Sequence of Voltage-gated inwardly rectifying potassium channel KCNH2 (Q12809 whole entry): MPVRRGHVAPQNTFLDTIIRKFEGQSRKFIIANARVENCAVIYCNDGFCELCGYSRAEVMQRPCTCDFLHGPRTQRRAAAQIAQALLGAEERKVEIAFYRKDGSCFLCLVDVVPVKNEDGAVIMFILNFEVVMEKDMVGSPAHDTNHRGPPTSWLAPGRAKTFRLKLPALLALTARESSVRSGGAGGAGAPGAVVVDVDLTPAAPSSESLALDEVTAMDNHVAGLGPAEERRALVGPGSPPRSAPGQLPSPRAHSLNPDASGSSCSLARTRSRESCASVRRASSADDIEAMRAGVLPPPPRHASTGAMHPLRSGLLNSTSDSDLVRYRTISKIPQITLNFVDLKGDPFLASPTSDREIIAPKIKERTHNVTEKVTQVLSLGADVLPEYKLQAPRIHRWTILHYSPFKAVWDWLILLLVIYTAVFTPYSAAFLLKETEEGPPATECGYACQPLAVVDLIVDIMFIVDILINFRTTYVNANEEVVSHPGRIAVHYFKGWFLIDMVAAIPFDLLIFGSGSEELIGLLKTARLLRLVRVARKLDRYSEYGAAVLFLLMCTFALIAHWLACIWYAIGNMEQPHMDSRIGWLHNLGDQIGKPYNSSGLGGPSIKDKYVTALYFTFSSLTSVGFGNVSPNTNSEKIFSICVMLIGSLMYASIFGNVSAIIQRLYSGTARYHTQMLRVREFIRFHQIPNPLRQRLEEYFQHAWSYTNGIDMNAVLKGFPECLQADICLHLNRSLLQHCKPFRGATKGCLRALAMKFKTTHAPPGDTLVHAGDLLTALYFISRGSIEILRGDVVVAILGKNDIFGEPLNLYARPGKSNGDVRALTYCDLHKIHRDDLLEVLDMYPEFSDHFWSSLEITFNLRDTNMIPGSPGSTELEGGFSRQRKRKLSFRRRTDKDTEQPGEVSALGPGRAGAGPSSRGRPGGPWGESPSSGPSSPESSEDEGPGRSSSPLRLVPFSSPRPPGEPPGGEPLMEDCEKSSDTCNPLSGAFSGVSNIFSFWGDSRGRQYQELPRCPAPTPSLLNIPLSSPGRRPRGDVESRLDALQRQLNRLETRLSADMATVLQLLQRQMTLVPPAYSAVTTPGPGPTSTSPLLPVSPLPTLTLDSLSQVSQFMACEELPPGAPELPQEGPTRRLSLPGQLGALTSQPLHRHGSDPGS
Summary of the method: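 HEK293 cells stably transfected with hERG; currents recorded by whole-cell manual patch clamp at 25 °C, sampled at 10 kHz. Five concentrations (0.3–30 μM) in duplicate for IC50; dofetilide as positive control.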

[13] = Toxicity in female Sprague-Dawley rat assessed as change in white blood cell count at 50 mg/kg/day, po administered for 4 weeks followed by 2 week recovery period (Rvb =3.61 +/- 0.75 10^9/L); type: organism-based; settings: in vivo, 672 h
[14] = MRT (0 to t) in Balb/c mouse at 25 mg/kg, po by LC-MS/MS analysis; type: ADME, organism-based; settings: in vivo; summary of the method: as §1
[15] = test system: Mycobacterium tuberculosis; experiment: Antitubercular activity against Mycobacterium tuberculosis isolate 12525 incubated for 7 days by microplate alamar blue assay; type: functional; settings: isolate 12525, 168 h, time 7 day; summary of the method: as §2
[16] = Stability in CD-1 mouse liver microsome assessed as parent compound remaining at 1 uM measured after 30 mins in presence of NADPH by LC-MS/MS analysis; type: ADME; settings: liver microsomes, read-out: Stabilty
Summary of the method: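 Liver microsomes (male CD-1 mouse or pooled human), 1 mg/mL protein, compound 1 µM, 37°C with shaking. Started with 1 mM NADPH or run without cofactor. Quenched with ice-cold ACN/MeOH containing internal standard. Parent quantified by LC-MS/MS; 30 min concentration normalised to time zero.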

Row | SMILES | IC50 [1] [µM] | IC50 [2] [µM] | AUC(0-t) [3] [ng·h/mL] | Activity [4] | Activity [5] [%] | MRT inf [6] [h] | Activity [7] [%] | half-life [8] [h] | AUC(0-inf) [9] [ng·h/mL] | Activity [10] [g/L] | MIC [11] [µg/mL] | IC50 [12] [µM] | Activity [13] | MRT last [14] [h] | MIC [15] [µg/mL] | remaining at 0.5 h, 1 µM [16] [%] | MIC ([11]; Mycobacterium tuberculosis, H37Rv, read-out: MIC) [µg/mL]
1 | CC(=O)NC[C@@H]1OC(=O)N2c3cc(F)c(N4CCSCC4)cc3OC[C@@H]12 | > 30 | 3.2 | 6480 | Non-Toxic | 83.7 | 15.2 | 43.5 | 0.923 | 7620 | 141 | 0.03 (≈ 0.0787 µM) | > 30 | 4.2 10^9/L | 7.59 | 0.03 (≈ 0.0787 µM) | 48.7 | 
2 | CC(=O)NC[C@@H]1OC(=O)N2c3cc(F)c(N4CC[S+]([O-])CC4)cc3OC[C@@H]12 | > 30 | > 100 | 8750 | Non-Toxic |  | 10.8 |  | 3.81 | 9020 |  |  | > 30 |  | 9.83 | 0.46 (≈ 1.16 µM) | 100 | 0.44 (≈ 1.11 µM)
